Bioassay records (PubChem BioAssay)
STEP inh – STEP phosphatase inhibitors, primary screen, biochemical, fluorescence intensity, uHTS; 360,000 compounds, 0.25% hits; inhibition, % at 20 µM; AID 588621, 2011; recombinant STEP, OMFP fluorogenic substrate; Tyrosine-protein phosphatase non-receptor type 5 (Homo sapiens), P54829;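 active means inhibition at 20 µM, scaled per plate between control wells, above about 37%, limit read from the data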;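 further: 0% = DMSO with enzyme and substrate and 100% = substrate only without enzyme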
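Material: STEP (striatal-enriched tyrosine phosphatase) enzyme, cell-free | Medium: 50 mM Bis-Tris pH 6.0 with 2.5 mM DTT and 0.005% Tween 20 | Read-out: Percent inhibition scaled to no-enzyme and uninhibited-enzyme controls, plate-pattern corrected | Signal: Fluorescence read at 480 nm ex / 540 nm em | Times: 20 min reaction, room temperature, in the dark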
Scp-1 inhibitor – Scp-1 phosphatase inhibitors, primary screen, biochemical, colorimetric, uHTS | Carboxy-terminal domain RNA polymerase II polypeptide A small phosphatase 1 (Homo … | Recombinant Scp1, phosphopeptide, malachite green phosphate absorbance | inhibition, % at 20 µM | 340,000 compounds, 0.88% hits | AID 493091, 2011;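 active means inhibition above about 50% at 20 µM, limit read from the data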;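 further: plate controls were DMSO wells with enzyme for no effect and wells lacking enzyme for full effect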
Target sequence (Q9GZU7 76-261 limits assumed): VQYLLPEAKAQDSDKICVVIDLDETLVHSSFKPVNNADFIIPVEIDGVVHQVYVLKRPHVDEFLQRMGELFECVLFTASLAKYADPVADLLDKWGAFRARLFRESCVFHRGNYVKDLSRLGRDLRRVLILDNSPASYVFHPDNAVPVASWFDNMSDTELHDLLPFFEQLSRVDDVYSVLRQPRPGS
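Times: enzyme reaction 45 min at room temperature, colour 5 min, stabilisation 30 min. Material: SCP-1 catalytic fragment, aa 76-261. Medium: Acidic Tris acetate buffer with magnesium and detergent. Signal: colorimetric free-phosphate detection, absorbance 630 nm. Read-out basis: % inhibition of SCP-1 phosphate liberation. Reagent: Phosphorylated 17-residue peptide substrate.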
SUMO1-SIM PPI – modulators of SUMO1 protein-protein interactions, primary screen, biochemical, uHTS; Small ubiquitin-related modifier 1 (Homo sapiens), P63165; SUMO1 binding to a labelled peptide, TR-FRET, 1 h; inhibition, % at 20 µM; 360,000 compounds, 0.33% hits; AID 602429, 2012; in the data active means inhibition above about 37%
Target sequence (P63165 whole entry, looked up): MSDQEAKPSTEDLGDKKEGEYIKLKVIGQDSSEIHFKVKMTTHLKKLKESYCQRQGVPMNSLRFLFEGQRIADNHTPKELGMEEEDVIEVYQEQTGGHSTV
HKDC1 inhibitor – HKDC1 hexokinase inhibitors, primary screen, biochemical, fluorescence, uHTS; recombinant HKDC1, G6PDH/diaphorase resazurin coupled fluorescence; 340,000 compounds, 0.16% hits; Q2TB90; AID 493160, 2011; inhibition, % at 20 µM;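 active means inhibition above about 35% when tested at 20 µM, limit read from the data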;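 further: plate controls were DMSO wells with enzyme for no effect and DMSO wells lacking enzyme for full effect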
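Assay system: in-house recombinant HK5 (HKDC1) enzyme. Input: HKDC1 at 5 µg/mL. Medium: Tris pH 8.0 buffer with MgCl2, Tween-20, BSA, BME. Dosing: single 20 µM dose. Schedule: 90 min reaction incubation at room temperature, dark. Signal: resazurin-to-resorufin fluorescence via G6PDH and diaphorase coupling, 525/613 nm. Controls: DMSO-enzyme wells negative, buffer-substituted wells positive.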
LMPTP block – LMPTP phosphatase inhibitors, primary screen, biochemical, fluorescence intensity, uHTS; recombinant LMPTP-A, OMFP fluorogenic substrate; inhibition, % at 20 µM; 360,000 compounds, 0.22% hits; AID 651560, 2012;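 active means compounds that cut the enzyme signal by at least half of the control window in the single-dose screen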;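 further: plate controls were DMSO wells with enzyme plus substrate for no effect and substrate without enzyme for full effect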
Target sequence (P24666 whole entry, looked up): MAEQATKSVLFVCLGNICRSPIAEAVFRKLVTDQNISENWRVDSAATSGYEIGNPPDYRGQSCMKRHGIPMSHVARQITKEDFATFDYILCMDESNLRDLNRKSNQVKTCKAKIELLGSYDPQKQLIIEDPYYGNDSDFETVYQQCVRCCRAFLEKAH
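Assay system: LMPTP-A phosphatase enzyme | Input: 0.625 nM enzyme | Also added: Fluorogenic phosphatase substrate OMFP at 400 µM final | Compound dosing: One test concentration per compound, 20 µM, with 3% DMSO overall | Schedule: 50 min enzyme reaction at room temperature, protected from light | Signal: Fluorescence intensity | Benchmarks: no-enzyme and uninhibited controls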
DNMT1 block – human DNMT1 methyltransferase inhibitors, primary screen, biochemical, molecular beacon, fluorescence, HinP1I cleavage, uHTS; 360,000 compounds, 0.83% hits; DNA (cytosine-5)-methyltransferase 1 (Homo sapiens), P26358; inhibition (reported as % activation of signal), % at 10 µM; in the data active means inhibition above about 50%
STEP inh conf – STEP phosphatase inhibitor hit confirmation, biochemical, fluorescence intensity, single concentration. shares compounds with STEP inh. recombinant STEP, OMFP fluorogenic substrate. inhibition, % at 20 µM. 520 compounds, 32% hits; call rule not given here;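 further: 0% = enzyme with substrate plus DMSO and 100% = substrate without enzyme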
* = called active by the depositor; / = not tested or not shown. This is a sample that favours compounds with a hit; in the whole collection about 1.8% have one here.

SMILES	STEP inh	Scp-1 inhibitor	SUMO1-SIM PPI	HKDC1 inhibitor	LMPTP block	DNMT1 block	STEP inh conf
Cc1ccc(C(=O)N/C(=C\c2ccccc2)C(=O)OCc2ccccc2)cc1	60*	-11	0	-3	2	-6	18
CN1CCc2c(sc3nc(NCCO)n(-c4cccc(Cl)c4)c(=O)c23)C1	-1	-7	9	-1	2	1	/
CCCCCCn1cc(CN2CC(N3CCN(C4CCN(C)CC4)CC3)CS2(=O)=O)nn1 (stereo not drawn)	/	/	-24	/	-8	/	/
N#C/C(=C/c1ccc(OCc2ccc(C(=O)O)cc2)c(Br)c1)c1cccc(F)c1	94*	50*	20	13	86*	93*	16
COc1ccc(C(=O)Nc2ccc3ccccc3c2)cc1OC	2	-2	-3	-3	3	-2	/
Cc1cc(C)c(NC(=S)N2CCC(N(C)CC3CCCO3)CC2)c(C)c1 (stereo not drawn)	86*	-6	2	-8	-5	1	30
CC1CCN(C(=O)c2cc(-c3ccco3)on2)CC1	-2	-5	0	-4	-1	-1	/
CCOC(=O)[C@]12CCCC=C1N(Cc1cccc3ccccc13)C(=O)[C@H](CC(=O)NCC1CCCCC1)C2	/	/	3	/	8	/	/
O=C(Cc1ccccc1F)OCN1C(=O)c2ccccc2C1=O	3	-2	-5	0	2	2	/
CCc1ccc(Nc2nc(N)nc(CSc3nc4ccccc4s3)n2)cc1	43*	-11	-2	13	-2	7	8
O=C(COC(=O)/C=C/c1ccccc1Cl)NC(=O)Cc1ccccc1	1	-5	-7	-1	1	-2	/
CCN1CCN(CCCN(Cc2ccco2)C(=S)Nc2cc(Cl)ccc2C)CC1	41*	-5	0	-6	-3	0	12
CC(=O)N1CCC(N(CCN2CCOCC2)C(=S)Nc2ccc(C)cc2)CC1	63*	-5	2	-3	-3	0	21*
OC(c1cc(F)cc(Cl)c1)c1ncc(-c2ccc3ccccc3c2)[nH]1 (stereo not drawn)	-1	/	-15	/	5	-1	/
Cc1cccc2sc(NC(=O)C3CCCO3)nc12 (stereo not drawn)	-3	13	-4	-8	0	3	/
CN(C(=O)COC(=O)C12CC3CC(CC(Cl)(C3)C1)C2)c1ccccc1	-1	-10	-1	4	1	1	/
Cc1ccc(Cn2c(SCC(=O)Nc3cc(C)on3)nc3ccccc3c2=O)cc1	41*	-11	-1	3	0	9	-5
O=C(O)c1ccc(NC(=S)Nc2ccccc2)cc1	107*	6	2	-5	-1	1	8
COc1cc(C(=O)NC(C)Cc2ccccn2)ccc1OC1CCN(C(C)=O)CC1 (stereo not drawn)	0	-9	2	-8	-1	-1	/
CCCCNS(=O)(=O)c1cc(-c2nn(C)c(=O)c3ccccc23)ccc1C	58*	46	-4	-1	15	20	27
S=C(c1cn(CCOc2ccccc2)c2ccccc12)N1CCCC1	97*	9	-3	-1	2	-3	63*
S=C1NC2=C(CCCC2=C2SCCS2)C(c2ccccc2)N1 (stereo not drawn)	70*	1	-14	9	0	-4	60*
O=C(/C=C/c1ccco1)NC1CCCC1	6	21	0	-12	3	9	/
COc1ccccc1NS(=O)(=O)c1ccc(NN=C2CCCCC2)c([N+](=O)[O-])c1	92*	-6	-21	2	2	-11	5
Cc1nc(C)n(C(C)CNC(=O)c2ccco2)n1 (stereo not drawn)	0	-3	3	-2	0	6	/
SMILES	STEP inh	Scp-1 inhibitor	SUMO1-SIM PPI	HKDC1 inhibitor	LMPTP block	DNMT1 block	STEP inh conf
Cc1cc(C)cc(C(=O)N/N=C/c2ccoc2)c1	8	27	-4	3	1	14	/
COc1cccc(C2NC(=S)NC3=C2CCc2ccccc23)c1 (stereo not drawn)	-2	-6	-4	5	-2	1	/
CC(C)[C@@H](CO)N(C)S(=O)(=O)c1ccccc1Br	1	4	0	1	-1	4	/
CCN1/C(=C/c2ccc3ccccc3[n+]2CCCS(=O)(=O)[O-])C=Cc2cc(C)ccc21	5	43	-20	-10	10	-5	/
O=C(c1n[nH]c2ccccc12)N1CCN(S(=O)(=O)c2ccccc2)CC1	-3	-2	3	-7	0	2	/
Cc1ccc(NC(=O)Cn2cncc2-c2ccc([N+](=O)[O-])cc2)cc1C	48*	49	-6	3	32	50	14
CC1=C([N+](=O)[O-])C(c2ccc(Cl)cc2)NC(=O)N1C (stereo not drawn)	-1	-2	2	2	-1	0	/
O=C(COc1ccc2c3c(c(=O)oc2c1)CCCC3)NCc1ccncc1	0	-5	-5	-6	-1	4	/
CCN1CCN(C(=S)c2ccc(O)cc2)CC1	88*	2	5	-12	0	0	49*
COc1ccc(S(=O)(=O)N=C2C=C(C)C(=O)C(C)=C2)cc1	45*	-7	-2	11	0	-8	-14
COc1ccc(N2CCN(c3nc4c(C)cccn4c(=O)c3C=C(C#N)C#N)CC2)cc1	63*	-9	2	0	2	0	6
Cc1ccc(/C=C/C(=O)N2CCN(S(=O)(=O)c3cccs3)CC2)o1	-2	-5	9	1	0	0	/
COc1ccc(Br)cc1/C=C/C(=O)NC(=S)Nc1ccc(Cl)c(C(=O)O)c1	62*	8	18	-3	2	1	8
O=C(NC1CCCCCC1)C(=S)NC1CCCCC1	57*	-6	0	-5	-1	2	31*
COc1ccc(N(C(=O)C(C)C)S(=O)(=O)c2cccs2)cc1	44*	-6	-1	9	-1	-2	10
Cc1csc(NC(=O)CCCC(=O)O)c1-c1nc2ccccc2s1	93*	33	12	4	1	1	-7
O=C(Nc1ccc(Cl)c(-c2nc3ccccc3[nH]2)c1)c1ccc2c(c1)OCO2	2	0	6	7	2	-7	/
